Measurements: ChEMBL document CHEMBL1138612, “Inhibition of monoamine oxidase by (E)-styrylisatin analogues” (Bioorg Med Chem Lett, 2009)

Assays:
[1] = target: T1, Amine oxidase [flavin-containing] A (Homo sapiens, UniProt P21397); experiment: Inhibition of recombinant wild-type MAOA from human liver expressed in Pichia pastoris
T1 sequence (P21397 whole entry): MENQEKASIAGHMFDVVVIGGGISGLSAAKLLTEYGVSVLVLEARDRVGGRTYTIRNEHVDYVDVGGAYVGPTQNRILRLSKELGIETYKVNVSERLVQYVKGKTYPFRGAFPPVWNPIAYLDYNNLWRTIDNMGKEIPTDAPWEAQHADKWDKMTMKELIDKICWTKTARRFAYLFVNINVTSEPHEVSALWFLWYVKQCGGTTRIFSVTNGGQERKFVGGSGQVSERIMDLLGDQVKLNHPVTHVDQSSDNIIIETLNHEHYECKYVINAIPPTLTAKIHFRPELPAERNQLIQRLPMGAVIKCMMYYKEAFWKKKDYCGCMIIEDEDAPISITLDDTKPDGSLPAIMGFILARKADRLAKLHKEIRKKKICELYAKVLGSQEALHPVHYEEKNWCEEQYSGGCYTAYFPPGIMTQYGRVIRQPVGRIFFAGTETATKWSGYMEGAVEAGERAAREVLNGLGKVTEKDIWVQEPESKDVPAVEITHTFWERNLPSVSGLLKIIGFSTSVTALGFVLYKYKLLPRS

Homo sapiens = species: Homo sapiens; experiment: Selectivity ratio of Ki for recombinant wild-type MAOA from human liver to Ki for recombinant wild-type MAOB from human liver
Summary of the method: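 Substrates were p-CF3-benzylamine for MAO-A (243 nm) and benzylamine for MAO-B (250 nm), six concentrations 50–3000 µM, three inhibitor levels. Ki from apparent Km versus inhibitor; selectivity = Ki(MAO-A)/Ki(MAO-B).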

[2] = Inhibition of baboon liver MAOB; set-up: species or system Papio hamadryas
Summary of the method: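 Baboon liver mitochondrial fractions as MAO-B source, with MMTP as substrate. IC50 from means ± SEM of duplicate determinations. Reversibility was tested by preincubating inhibitor (40 nM) with the mitochondria for 0, 15, 30 and 60 min.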

[3] = target: T2, Amine oxidase [flavin-containing] B (Homo sapiens, UniProt P27338); experiment: Inhibition of recombinant wild-type MAOB from human liver expressed in Pichia pastoris
T2 sequence (P27338 whole entry): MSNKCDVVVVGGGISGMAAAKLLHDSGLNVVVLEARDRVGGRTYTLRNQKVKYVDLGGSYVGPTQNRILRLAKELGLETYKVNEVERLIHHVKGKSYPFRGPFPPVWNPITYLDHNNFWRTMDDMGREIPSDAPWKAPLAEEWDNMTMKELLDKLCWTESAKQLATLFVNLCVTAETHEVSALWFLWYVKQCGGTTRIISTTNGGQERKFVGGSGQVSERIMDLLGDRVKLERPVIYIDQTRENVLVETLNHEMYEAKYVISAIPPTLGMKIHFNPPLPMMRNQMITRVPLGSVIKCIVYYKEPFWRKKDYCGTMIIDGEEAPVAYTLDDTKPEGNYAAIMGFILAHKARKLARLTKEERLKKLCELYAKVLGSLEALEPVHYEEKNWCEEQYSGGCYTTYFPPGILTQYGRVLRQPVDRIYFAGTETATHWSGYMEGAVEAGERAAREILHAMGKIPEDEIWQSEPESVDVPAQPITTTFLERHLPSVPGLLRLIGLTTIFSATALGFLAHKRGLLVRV

[4] = Inhibition of human MAOB […] mutant

| Ki [1] | Ratio Ki (Homo sapiens) | IC50 [2] | Ki [3] | Ki [4] | SMILES |
| --- | --- | --- | --- | --- | --- |
| 780 nM | 5 | 41.7 nM | 310 nM | 1100 nM | O=C1Nc2ccc(/C=C/c3ccccc3)cc2C1=O |
| 5600 nM | 2.5 | 20.7 nM | 1400 nM | 12500 nM | O=C1Nc2ccc(/C=C/c3cccc(Cl)c3)cc2C1=O |
| 2200 nM |  |  |  |  | O=C1Nc2ccc(/C=C/c3cccc(F)c3)cc2C1=O |
